ChEMBL document CHEMBL3244415, “Synthesis and pharmacological properties of [5-isoleucine]-, [8-isoleucine]-, and [5,8-diisoleucine]bradykinin” (1979)
Activity calls are given as the source filed them. The calls are words filed in the database; no cut-off is given here. Non-standard residues stand in square brackets, D forms with d. Residues, ends and D or L forms follow the SMILES beside them. Cha = N[C@@H](CC1CCCCC1)C(=O)O

Tests used:
Rattus norvegicus [1] = experiment: Vasodepressor activity in rat assessed as ratio of bradykinin dose to compound intravenous dose that produce 20 mmHg fall in mean blood pressure; format: functional
Cavia porcellus = organism: Cavia porcellus; experiment: Intrinsic activity at bradykinin receptor in guinea pig ileum assessed as ratio of bradykinin dose to compound dose to give 50% maximum myotropic activity; format: tissue-based
In short: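 Strips of terminal guinea pig ileum, 2–3 cm long, were held in Tyrode's solution at 36 °C and bubbled with 95% O2-5% CO2. Isotonic contractions were recorded under 1 g tension. Full dose-response curves were run for bradykinin and analogue. The potency ratio was taken at the dose giving 50% maximal contraction.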

Rattus norvegicus [2] = organism: Rattus norvegicus; experiment: Intrinsic activity at bradykinin receptor in estrous rat uterus assessed as ratio of bradykinin dose to compound dose to give 50% maximum myotropic activity
In short: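 Uteri from estrous virgin rats were bathed in modified deJalon's solution with 20 mg/L CaCl2, at 30 °C, gassed with 98% O2-2% CO2. Isotonic contractions were recorded under 1 g tension. Full dose-response curves were run for bradykinin and analogue. The potency ratio was taken at the dose giving 50% maximal contraction.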

Rattus norvegicus [3] = organism: Rattus norvegicus; experiment: Vasodepressor activity in rat assessed as ratio of intraarterial dose of bradykinin to dose of compound that produce 20 mmHg fall in mean blood pressure; format: functional, Artery
In short: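 Male rats were anesthetized with Dial-urethan. Mean arterial pressure was recorded from the femoral artery. Drugs were given in saline by intracarotid injection. The ratio compares bradykinin and analogue doses that each lower mean pressure by 20 mmHg.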

Rattus norvegicus [4] = organism: Rattus norvegicus; experiment: Antagonist activity at bradykinin receptor in estrous rat uterus assessed as inhibition of bradykinin-induced myotropic activity at 1 x 10^-6 M preincubated for 2 mins followed by bradykinin addition; format: tissue-based
In short: (§1)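 Uteri from estrous virgin rats were suspended in modified deJalon's solution containing 20 mg/L CaCl2, kept at 30 °C and gassed with 98% O2-2% CO2. Isotonic contractions were recorded under 1 g tension. Analogue was added to the bath 2 min before various doses of bradykinin. Potency was compared at the concentration giving 50% maximal contraction.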

Rattus norvegicus [5] = organism: Rattus norvegicus; experiment: Antagonist activity at bradykinin receptor in estrous rat uterus assessed as inhibition of bradykinin-induced myotropic activity at 2.5 x 10^-6 M preincubated for 2 mins followed by bradykinin addition; format: tissue-based; in short: as §1
Rattus norvegicus [6] = organism: Rattus norvegicus; experiment: Antagonist activity at bradykinin receptor in estrous rat uterus assessed as inhibition of bradykinin-induced myotropic activity at 1 x 10^-5 M preincubated for 2 mins followed by bradykinin addition; format: tissue-based; in short: as §1

| Ratio (Rattus norvegicus [2]) | inhibition (Rattus norvegicus [4]) | inhibition (Rattus norvegicus [5]) | inhibition (Rattus norvegicus [6]) | Compound | Ratio (Rattus norvegicus [1]) | Ratio (Cavia porcellus) | Ratio (Rattus norvegicus [3]) |
| --- | --- | --- | --- | --- | --- | --- | --- |
| 0.33 | – | – | – | N=C(N)NCCC[C@H](NC(=O)[C@H](CC1CCCCC1)NC(=O)[C@@H]1CCCN1C(=O)[C@H](CO)NC(=O)[C@H](CC1CCCCC1)NC(=O)CNC(=O)[C@@H]1CCCN1C(=O)[C@@H]1CCCN1C(=O)[C@@H](N)CCCNC(=N)N)C(=O)O (H-RPPG[Cha]SP[Cha]R-OH) | 1 | 1 | – |
| – | inactive | – | – | H-RPPGFSPIR-OH | – | – | 0.00056 |
| 0.00028 | – | inactive | – | H-RPPGISPFR-OH | – | – | 0.00018 |
| < 0.0002 | – | – | inactive | H-RPPGISPIR-OH | – | – | < 0.00018 |
